Reference: article PMC3248997 (Bioorganic & medicinal chemistry, 2011)
Read-outs that look alike come from different tables or passages of the source.

Columns and labels:
[1] = intracerebroventricular injection of 10 nmol; cited from earlier work
[2] = tested on: COX-2 in primary human leukocytes; details: unclear which pyrazolone(s) were added; cited from earlier work
[3] = cited from earlier work
[4] = tested on: COX-2 in murine macrophages; details: unclear which pyrazolone(s) were added; cited from earlier work
[5] = cited from earlier work; remark: listed apart in the source
[6] = tested on: COX activity (PGE2 and 6-keto-PGF1α formation) in brain homogenates; test: Inhibition of COX activity in tissue extract; format: biochemical, C57BL/6 mice
In short: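 C57BL/6 mouse brain homogenate prepared on ice in 50 mM Tris pH 7.4 with 1 mM phenol and protease inhibitors. 20 µg homogenate preincubated with test compound or vehicle. 150 µM arachidonic acid added at 37°C. Stopped after 5 min by acidifying to pH 2.5 with formic acid and chilling. Prostanoids extracted with ethyl acetate/hexane (7:1). PGE2 and 6-keto-PGF1α quantified by GC-MS/MS.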

[7] = tested on: PGE2 formation in brain tissue from COX-1−/− mice; format: biochemical; details: 0.8 µM; brain tissue from LPS stimulated COX-1−/− mice
[8] = in vivo

For `CCCCC/C=C\C/C=C\C/C=C\C/C=C\CCCC(=O)Nc1ccc(O)cc1` [AM404, N-arachidonoylaminophenol], the antinociception [1] is listed as “Antinociception was observed”.
For `Cc1c(N(C)CS(=O)(=O)[O-])c(=O)n(-c2ccccc2)n1C.[Na+]` [compound 1, sodium N-(2,3-dimethyl-5-oxo-1-phenyl-3-pyrazolin-4-yl)-N-methylaminomethanesulphonate], the “activity against COX-2” value [2] is listed as ~21 µg/mL, the “time detectable in the serum” value ([3]; following intravenous administration) is listed as “about 15 min” and the “detectability in the serum after oral intake” value ([3]; oral intake) is listed as “not detectable”. For the same compound, the “activity against COX-2” value [4] was “approximately 12 µg ml^−1”.
In the case of `CNc1c(C)n(C)n(-c2ccccc2)c1=O` [compound 2, 4-methylaminoantipyrine], the “concentration in the cerebrospinal fluid” value [5] is listed as 5000 to 30000 ng/mL, the bioavailability ([3]; after oral administration of dipyrone) is listed as 85% and the “average elimination half-life (t1/2)” value [3] is listed as 2.6 to 3.5 h. For the same compound, the tmax ([3]; time to maximal systemic concentrations) was 1.2 to 2.0 h.
For `Cc1c(N)c(=O)n(-c2ccccc2)n1C` [compound 3, 4-aminoantipyrine], the “concentration in the cerebrospinal fluid” value [5] is given as 1000 to 7000 ng/mL.
In the case of `CCCCC/C=C\C/C=C\C/C=C\C/C=C\CCCC(=O)N(C)c1c(C)n(C)n(-c2ccccc2)c1=O` [compound 5, (5Z,8Z,11Z,14Z)-Icosa-5,8,11,14-tetraenoic acid (1,5-dimethyl-3-oxo-2-phenyl-2,3-dihydro-1H-pyrazol-4-yl)-methyl-amide], the “formation in brain of FAAH−/− mice as compared to wild type mice” value (dipyrone for 5 days) was “less than 2%”, the “amount in mouse brain cell homogenates” value (representative chromatogram, Figure 9 B) was 2.4 pg/sample and the “lowering of IC50 by the FAAH inhibitor URB532” value ([6]; inhibition of PGE2 formation in mouse brain homogenates) was “more than 200 fold”. For the same compound, the “formation of PGE2” value [7] was “did not observe any formation of PGE2”.
With `CCCCC/C=C\C/C=C\C/C=C\C/C=C\CCCC(=O)Nc1c(C)n(C)n(-c2ccccc2)c1=O` [compound 6, (5Z,8Z,11Z,14Z)-Icosa-5,8,11,14-tetraenoic acid (1,5-dimethyl-3-oxo-2-phenyl-2,3-dihydro-1H-pyrazol-4-yl)-amide] the “amount in mouse brain cell homogenates” value ([8]; C57BL/6, mouse) was 39 pg/sample, the “formation in brain of FAAH−/− mice as compared to wild type mice” value ([8]; FAAH−/− knockout compared with wild type (C57BL/6), mouse, 5 days) was “about 6%” and the “effect on PGE2 formation” value ([6]; brain homogenates, concentration range 100 nM to 100 µM) was “no effect”.
